In ChEMBL document CHEMBL4513216, “Probing the Open Global Health Chemical Diversity Library for Multistage-Active Starting Points for Next-Generation Antimalarials” (ACS Infect Dis, 2020) one finds cytotoxicity data, which are given here for 95 compounds.

This data set is described as follows: Toxicity liver stage against HepG2, at 10uM. Type of data set: cell-based. Further details: test concentration 10 uM, cell line HepG2-A16-CD81EGFP. Particulars: human, HepG2-A16-CD81EGFP cells; read-out: INHIBITION
An outline of the steps:
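Uninfected HepG2-A16-CD81EGFP cells, 3 × 10^3 per well, 1536-well, plated on prespotted compound at 10 μM final, parasite-free screening media added to match infected plates; puromycin 10 μM positive, DMSO 0.5% negative; run in parallel with 48 h PbLuc assay at 37 °C, 5% CO2; viability by CellTiter-Glo luminescence, normalized to controls.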
Regarding `Cc1ccc(F)cc1NC(=O)NCC(C)N1CCOCC1` (stereo not given), the cytotoxicity at 10 µM came out at 2.6%. For the compound `CN(C)c1nc2sc(C(=O)N3CCN(C(=O)OC(C)(C)C)CC3)cc2s1`, the cytotoxicity at 10 µM was 1.71%. With `Cc1ccc(S(=O)(=O)Cc2noc([C@@H]3C[C@@H](O)CN3)n2)cc1`, the cytotoxicity at 10 µM was -5.78%. For `CS(=O)(=O)c1ccc(CNC[C@H]2COCc3nc4ccccc4n32)cc1`, the cytotoxicity at 10 µM is -1.28%.

Regarding `Cn1ccnc1CN1C[C@H]2CN(S(C)(=O)=O)CCN2C1=O`, the cytotoxicity at 10 µM is -6.04%. Turning to `O=C(NC1CCCc2c1[nH]c1ccc(F)cc21)c1n[nH]c2c1CCCC2` (stereo not given), the cytotoxicity at 10 µM stood at 46.4%. `O=C(O)C1CCN(c2nc3c(-c4ccccc4F)csc3c(=O)[nH]2)CC1`: the cytotoxicity at 10 µM was -10%. To `CN(C)C1COC2(CCN(C(=O)c3cccnc3)CC2)C1` (stereo not given) belongs 3.53%; to `Cc1ccc(C(=O)N2CCO[C@H]3[C@H](OCCN(C)C)CC[C@@H]32)cn1`, 4.85%; to `O=C(CCn1ccc2ccc(Cl)cc21)NCc1ccc(C(=O)O)cc1`, -0.411%.

As for `COCC1c2nnn(CC3CC3)c2CCN1C(=O)Cc1cccs1` (stereo not given), the cytotoxicity at 10 µM is -15.8%. Regarding `O=C(c1cc2cccc(F)c2[nH]1)N1C[C@@H](O)[C@H](N2CCOCC2)C1`, the cytotoxicity at 10 µM stood at 0.0453%.

Turning to `CNc1cc(CCNC(=O)C2CCCC2)nc(-c2ccccn2)n1`, the cytotoxicity at 10 µM is 1.76%. On to `Cc1nnc(N2CCOC(C)(C(=O)N(C)C)C2)c2ccccc12` (stereo not given), for which the cytotoxicity at 10 µM amounted to 10.4%. To `Cn1cnc2ccc(NC(=O)CC3CCN(S(C)(=O)=O)CC3)cc21` belongs 22.6%; to `Cn1cc(Cl)c(C(=O)N2CCc3nc4sccc4c(=O)n3CC2)n1`, -3.04%; to `COCCN1CCN(Cc2cnc(C)nc2)CC1`, -22.8%. `Cc1nn(C)c(C)c1CN1CCCC1c1nccc(CN(C)C)n1` (stereo not given): the cytotoxicity at 10 µM was -28.1%. As for `O=C(c1cccnc1)N1CCCC(Cc2nccs2)C1` (stereo not given), the figure is -2.86%; as for `CC(CNC(=O)c1cc(-n2cccn2)ccn1)Cn1ccnc1` (stereo not given), -3.43%; as for `CC(C)(C)c1ccc2c(c1)CCN2C(=O)c1nc(=O)[nH][nH]1`, -3.74%. For `Cc1ccc(CN(C)C(=O)C(C)n2cncn2)o1` (stereo not given), the cytotoxicity at 10 µM is -3.33%. To `CC(C)c1nc(CN2CCN(C(=O)OC(C)(C)C)C(C)C2)no1` (stereo not given) belongs 1.62%; to `CCSc1cc(C(=O)NC(C)c2cccc(N3CCOC3=O)c2)ccn1` (stereo not given), 24.1%. To `CC(C)COC(=O)N1CCCN(C(C)c2nc(C(C)C)no2)CC1` (stereo not given) belongs 6.85%. To `Cc1nc2n(n1)CC(NCc1ccccc1OCC(=O)N(C)C)CC2` (stereo not given) belongs 7.61%; to `O=C(Nc1cccs1)N(CCO)CCOCC(F)(F)F`, 3.84%. Regarding `Cc1ccc(C)c(S(=O)(=O)NC(=O)COc2cccc(C#N)c2)c1`, the cytotoxicity at 10 µM stood at 9.7%. Regarding `CC(NC(=O)Nc1ccc(OC2CCCC2)cc1)c1nc[nH]n1` (stereo not given), the cytotoxicity at 10 µM is -5.42%. As to `CS(=O)(=O)CCCSc1cccc(C#N)c1`, the cytotoxicity at 10 µM is -1.38%.

As to `CNC(=O)CN1CCN(C(=O)Nc2ccc(Cl)cc2F)CC1`, the cytotoxicity at 10 µM was found to be 1.41%. As to `Cc1cccc(NC(=O)c2sc(C)nc2C)n1`, the cytotoxicity at 10 µM stood at 5.52%. As for `COc1cccc2[nH]cc(CCNC(=O)N3CCOCC3C3CC3)c12` (stereo not given), the cytotoxicity at 10 µM was 12.1%. `Cc1cc(CNC(=O)N2CCN(Cc3ccccc3)C[C@H]2C)on1`: the cytotoxicity at 10 µM is -131%. On to `O=C(CS(=O)(=O)C1CCCC1)NC1CCCc2cc(OC(F)F)ccc21` (stereo not given), for which the cytotoxicity at 10 µM amounted to 4.84%. For the compound `Cc1nccn1CCCNc1ccc(Cl)c(C#N)n1`, the cytotoxicity at 10 µM is -7.62%.

For `COCC(C)NC(=O)CN1CCCC1` (stereo not given), the cytotoxicity at 10 µM is -7.42%. Take `Cc1ccc(N2CCCC(N3CCC4(CC3)OCCO4)C2=O)cc1` (stereo not given): the cytotoxicity at 10 µM was found to be 6.7%. As for `Cc1n[nH]cc1CNC1(c2ccc(Br)cc2)CC1`, the cytotoxicity at 10 µM turned out to be 13.9%.

`O=C(NCC1(O)CCSC1)c1cccc(-n2cccn2)c1` (stereo not given): the cytotoxicity at 10 µM was -3.5%. In the case of `COc1cccc(NC(=O)CNc2ccc(C(=O)N(C)C)c(Cl)c2)c1`, the cytotoxicity at 10 µM was found to be 6.91%.

Regarding `Cc1ccc(NC(=O)N(C)CC(O)COCCOC(C)C)c(Br)c1` (stereo not given), the cytotoxicity at 10 µM was 11.2%. `CC1CN(c2ccc(C#N)cn2)CCN1c1ccc2nncn2n1` (stereo not given): the cytotoxicity at 10 µM stood at 1.42%. For `O=C(NCC(O)C1CC1)Nc1cnn(Cc2ccccc2)c1` (stereo not given), the cytotoxicity at 10 µM worked out at 4.85%. As for `Cc1cccn2cc(C[S+]([O-])Cc3noc(C(C)C)n3)nc12` (stereo not given), the figure is 6.13%; as for `CCCc1nc(CNc2ccc(F)c(F)c2)no1`, 8.93%; as for `Cc1cc(S(=O)(=O)Nc2cccc(-n3cccc3)c2)sc1C(=O)O`, -2.23%. To `CNC(=O)CS(=O)(=O)Cc1coc(-c2ccc(F)cc2)n1` belongs -9.44%; to `Cc1noc(C(C)C)c1C(=O)N1CCOCC1CC(=O)c1ccco1` (stereo not given), 2.09%; to `CO[C@@H]1CC[C@H]2[C@H]1OCCN2C(=O)c1nn(C)c2ccccc12`, 1.31%.

On to `Cc1nc(CN2CCO[C@@H]3CN(C(=O)CN(C)C)CC[C@@H]3C2)cs1`, for which the cytotoxicity at 10 µM is -0.587%. Regarding `CCc1ccc(CN2CCN(c3cccc(OC)c3)C(=O)C2)nc1`, the cytotoxicity at 10 µM worked out at 1.76%. On to `Cn1ccnc1-c1ccc(NCC2COc3ccccc3O2)nn1` (stereo not given), for which the cytotoxicity at 10 µM stood at 3.31%.

For `C[C@@H]1CN(C(=O)c2nc3ccc(Cl)cn3c2-c2ncc[nH]2)C[C@H](C)O1`, the cytotoxicity at 10 µM is -6.01%.

In the case of `Cc1noc(C)c1CN1C[C@@H](NC(=O)N(C)C)[C@H](C(C)C)C1`, the cytotoxicity at 10 µM turned out to be 5.35%. For `COc1ccc2[nH]nc(CN3CCC(C(C)N(C)C)CC3)c2c1` (stereo not given), the cytotoxicity at 10 µM is -1.45%. To `COc1ccccc1C1CNC(=O)c2nc(-c3c(C)n[nH]c3C)[nH]c2C1` (stereo not given) belongs -8%.

As to `CCC(O)Cn1cc(C2=CCN(Cc3ccc(OC)cc3)CC2)cn1` (stereo not given), the cytotoxicity at 10 µM is -3.94%. To `N[C@@H]1CC[C@H](C(=O)NCCc2nc(-c3ccccc3)cs2)C1` belongs -11.3%; to `CC(C)OC(=O)N1CCC(c2nnc(Cn3ccnc3)n2C)CC1`, -120%. With `O=C(COCC(F)(F)C(F)F)N1CCC2(CCCN(CCO)C2=O)C1` (stereo not given), the cytotoxicity at 10 µM was determined as 8.77%. `COc1nccnc1N1CCC2(CCCN(C(C)C)C2=O)C1` (stereo not given): the cytotoxicity at 10 µM came to 2.57%. `CC(C)N1CC2(CCCN(c3ccccn3)C2)CCC1=O` (stereo not given): the cytotoxicity at 10 µM was -0.608%. Consider `Cc1ccc(CC(=O)N2C[C@@H](CN(C)C)[C@@H](CO)C2)cc1C`, for which the cytotoxicity at 10 µM is -14%.

`NC(=O)C1CCCN(C(=O)c2ccc(-n3ccnc3)cc2)C1` (stereo not given): the cytotoxicity at 10 µM was -4.4%. Regarding `CCc1nc(NC(=O)NCCc2cccc(C)n2)nn1C`, the cytotoxicity at 10 µM was determined as 2.48%. As for `OCCN1CCc2[nH]nc(C(c3ccccc3)c3ccccc3)c2C1`, the figure is -2.98%. On to `O=C(C1CC(=O)N(C2CC2)C1)N1CCN(CCn2cccc2)CC1` (stereo not given), for which the cytotoxicity at 10 µM is -12%. To `CCS(=O)(=O)c1ccccc1N1CCC(NC(=O)C2CC2)CC1` belongs -1.58%; to `Cn1cc(CCNCc2cc(Cl)c3c(c2)OCCO3)cn1`, -9.69%. As for `Cc1noc(C)c1CC(=O)NCc1ccnc(OCC(F)(F)F)c1`, the figure is -7.83%; as for `COc1ccc(C)cc1C(=O)N1CCCC(n2nc(C)nc2C)C1` (stereo not given), -5.68%; as for `O=C(CCCN1C(=O)CCC1=O)NCC1(c2ccccc2)CCC1`, -17.1%. `CC(NC(=O)NCCn1ccnc1)c1ccc2c(c1)OCCCO2` (stereo not given): the cytotoxicity at 10 µM is -7.27%. As for `CCOCCN1CCN(Cc2cccc(C(=O)N(C)C)c2)CC1C` (stereo not given), the figure is 3.57%; as for `O=C(c1ccc2c(c1)OCO2)N1CCCC(n2ccnc2)C1` (stereo not given), -7.6%.

For the compound `Cc1cnn(CC2CCCN2Cc2noc(C(C)(C)C)n2)c1` (stereo not given), the cytotoxicity at 10 µM is -10.7%.

For the compound `CC(C)c1n[nH]c(C2CN(Cc3nnc(C4CC4)o3)CCO2)n1` (stereo not given), the cytotoxicity at 10 µM was -10.1%. As for `Cc1csc(N2CCCN(C(=O)c3cnns3)CC2)n1`, the figure is 5.92%; as for `COCc1ccccc1CNCc1c(C)nn(C)c1N(C)C`, -8.45%; as for `CCOc1c(CNCCCn2ccnc2)cc(Cl)cc1OC`, -3.88%.

With `O=C(C1CCCC1)N1CCCC2(CCN(c3cnccn3)CC2)C1`, the cytotoxicity at 10 µM came to 9.53%. `O=C(NCC1CC1)[C@@H]1CCO[C@@H]2CCN(Cc3ccsc3)C[C@H]21`: the cytotoxicity at 10 µM is -76.5%. With `CCc1ncnc2c1CCN(Cc1ccccn1)CC2`, the cytotoxicity at 10 µM was 1.39%. Turning to `CC(C)c1nn(C)c(N(C)C)c1CNCc1ccccc1CO`, the cytotoxicity at 10 µM is -9.89%. On to `O=C1CC2(CCN(CCO)C2)CN1c1cccc(F)c1` (stereo not given), for which the cytotoxicity at 10 µM is -149%. With `O=C(NCc1cccnc1)[C@@H]1C[C@@H]2CCN(c3ncc(F)cn3)C[C@@H]2O1`, the cytotoxicity at 10 µM is -72.1%. With `CCCN1CCc2[nH]nc(C(=O)N3CCNC(=O)C3)c2C1`, the cytotoxicity at 10 µM is 14.9%.

Turning to `CCN1CCC2(CC1)CC(NC(=O)c1ccnnc1)c1ccccc12` (stereo not given), the cytotoxicity at 10 µM was -6.9%. As for `Cn1nc(Cn2ccnc2)c2c1CN(Cc1ccoc1)C2`, the cytotoxicity at 10 µM turned out to be 0.319%. `CN1Cc2ccccc2CC2(CCN(CCO)CC2)C1=O`: the cytotoxicity at 10 µM is -6.58%. To `COCC1CN(C(=O)COc2ccccc2C)Cc2ncn(C)c21` (stereo not given) belongs -2.17%. Turning to `CNC(=O)C1CCC2(CCNCC2)C1` (stereo not given), the cytotoxicity at 10 µM worked out at 6.41%. As for `CN1C(=O)CC(c2cnn(C)c2)C12CCN(CC1CCOCC1)CC2` (stereo not given), the figure is -3.19%. In the case of `CN(C)CCN1CCC2[C@@H]1CCN2Cc1ccc2c(c1)OCO2` (stereo not given in full), the cytotoxicity at 10 µM was -4.28%.
